According to ChEMBL document CHEMBL5252538, “β-Lactam analogues of combretastatin A-4 prevent metabolic inactivation by glucuronidation in chemoresistant HT-29 colon cancer cells” (Eur J Med Chem, 2017):
Active and inactive are the calls of the source. The calls are words filed in the database; no cut-off is given here.

Columns and labels:
HT-29 [1] = experiment: Induction of cell cycle arrest in human HT-29 cells assessed as accumulation of cells in sub-G1 phase at 0.5 uM incubated for 72 hrs by RNase/PI staining based flow cytometry analysis (reference value: 6%); format: functional
How it was run: (§1)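 HT-29 treated with vehicle (0.1% ethanol v/v) or compound at 0.5 µM for 24, 48 and 72 h. Adherent plus detached cells collected, fixed overnight in ice-cold 70% ethanol at −20 °C, stained with PI (50 µg/mL) plus RNase A (50 µg/mL) 30 min at 37 °C. 10,000 cells analysed by flow cytometry at 488 nm; sub-G1, G0/G1, G2/M gated on DNA content; mean of three experiments.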

[2] = Stability in phosphate buffer at pH 7.4 assessed as half life at 30 ug/ml measured for 24 hrs by analytical HPLC analysis; format: physicochemical; details: dose 30 µg/ml
[3] = Stability in phosphate buffer at pH 4 assessed as half life at 30 ug/ml measured for 24 hrs by analytical HPLC analysis; format: physicochemical; details: dose 30 µg/ml
[4] = Stability in phosphate buffer at pH 9 assessed as half life at 30 ug/ml measured for 24 hrs by analytical HPLC analysis; format: physicochemical; details: dose 30 µg/ml
MCF7 [5] = experiment: Antiproliferative activity against […] human MCF7 cells assessed as inhibition of cell growth incubated for 72 hrs by alamar blue assay; format: functional, cell-based; details: MCF7, 72 h
How it was run: (§2)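 Cells seeded 24 h before treatment (HL-60 4 × 10⁴, MCF-7 5 × 10³ per well), then given medium, vehicle (1% ethanol v/v) or serial dilutions (eight concentrations) for 72 h. Alamar Blue (10% v/v) added for 3–5 h at 37 °C in the dark, fluorescence read at ex 530/em 590 nm. Viability expressed relative to vehicle (100%), IC50 from dose–response curves; three experiments in triplicate.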

HL-60 [6] = experiment: Antiproliferative activity against […] human HL-60 cells assessed as inhibition of cell growth incubated for 72 hrs by alamar blue assay; format: functional, cell-based; details: HL-60, 72 h; how it was run: as §2
HT-29 [7] = experiment: Antiproliferative activity against combretastatin A-4 resistant human HT-29 cells assessed as inhibition of cell growth incubated for 72 hrs by SRB assay; format: functional, cell-based; details: HT-29, 72 h
How it was run: (§3)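 HT-29 (DMEM Glutamax, 10% FBS) seeded at 1 × 10⁴ cells/well, treated after 24 h with vehicle (1% ethanol v/v) or serial dilutions (eight concentrations) for 72 h; viability measured by sulforhodamine B protocol. Percent viability relative to vehicle control, IC50 from dose–response curves; mean of three experiments in triplicate.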

[8] = tested on: Panel NCI-60 (60 carcinoma cell lines); experiment: Antiproliferative activity against human panel NCI-60 (60 carcinoma cell lines) assessed as inhibition of cell growth at 10 uM incubated for 72 hrs by SRB assay; format: functional, cell-based
MCF7 [9] = experiment: Antiproliferative activity against human MCF7 cells assessed as inhibition of cell growth incubated for 72 hrs by SRB assay; format: functional
HT-29 [10] = experiment: Antiproliferative activity against human HT-29 cells assessed as inhibition of cell growth incubated for 72 hrs by SRB assay; format: functional; how it was run: as §3
HL-60 [11] = experiment: Antiproliferative activity against human HL-60 cells assessed as inhibition of cell growth incubated for 72 hrs by SRB assay; format: functional
[12] = tested on: Panel NCI-60 (60 carcinoma cell lines); experiment: Antiproliferative activity against human panel NCI-60 (60 carcinoma cell lines) incubated for 72 hrs by SRB assay; format: functional; details: read-out: LC50 (the source's name)
MCF7 [13] = experiment: Induction of cell cycle arrest in human MCF7 cells assessed as accumulation of cells at G2/M phase at 0.5 uM incubated for 24 hrs by RNase/PI staining based flow cytometry analysis (reference value: 24%); format: functional
MCF7 [14] = experiment: Induction of cell cycle arrest in human MCF7 cells assessed as accumulation of cells at sub-G1 phase at 0.5 uM incubated for 72 hrs by RNase/PI staining based flow cytometry analysis (reference value: 4%); format: functional
HT-29 [15] = experiment: Induction of cell cycle arrest in human HT-29 cells assessed as accumulation of cells at G2/M phase at 0.5 uM incubated for 72 hrs by RNase/PI staining based flow cytometry analysis relative to control; format: functional; how it was run: as §1
HT-29 [16] = experiment: Induction of cell cycle arrest in human HT-29 cells assessed as reduction in cells in G0 phase at 0.5 uM incubated for 72 hrs by RNase/PI staining based flow cytometry analysis; format: functional; how it was run: as §1
HT-29 [17] = experiment: Induction of cell cycle arrest in human HT-29 cells assessed as reduction in cells in S phase at 0.5 uM incubated for 72 hrs by RNase/PI staining based flow cytometry analysis; format: functional; how it was run: as §1
HT-29 [18] = experiment: Induction of apoptosis in human HT-29 cells assessed as decrease in Mcl-1 protein expression at 0.1 to 1 uM incubated for 48 hrs by Western blot analysis; format: functional, cell-based; details: dose 0.1-1 µM
How it was run: (§4)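 HT-29 seeded at 1 × 10⁵ cells per T25 flask; left untreated, given vehicle (0.1% EtOH v/v) or compound at 0.1 or 1 µM for 48 h. Whole-cell lysates in RIPA with protease/phosphatase inhibitors, equal protein (BCA) on 12% SDS-PAGE, PVDF; probed for Mcl-1, PARP, Bax (1:1000), HRP secondary, ECL detection, GAPDH loading control; three independent occasions.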

HT-29 [19] = experiment: Induction of apoptosis in human HT-29 cells assessed as upregulation of Bax protein expression at 0.1 to 1 uM incubated for 48 hrs by Western blot analysis; format: functional, cell-based; details: dose 0.1-1 µM; how it was run: as §4
HT-29 [20] = experiment: Induction of apoptosis in human HT-29 cells assessed as increase in PARP cleavage at 0.1 uM incubated for 48 hrs by Western blot analysis; format: functional, cell-based; how it was run: as §4
Tubulin (Bos taurus) = Tubulin (Bos taurus) (UniProt Q6B856+Q862L2+Q862F3); experiment: Inhibition of bovine tubulin polymerisation assessed as fold reduction in Vmax at 10 uM measured every 30 secs for 30 mins by spectrophotometric method relative to control; format: protein assay
Tubulin (Homo sapiens) [21] = target: T1, Tubulin (Homo sapiens) (UniProt P68371+Q9H4B7+P0DPH7+P68366+Q13509+Q71U36+P04350+Q3ZCM7+P07437+P68363+Q9BQE3+Q6PEY2+Q13885+Q9BVA1+Q9BUF5); experiment: Induction of microtubule disruption in human MCF7 cells assessed as inhibition of microtubule formation at 0.5 uM incubated for 16 hrs by immunofluorescence based confocal microscopic analysis; format: cell-based
How it was run: (§5)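 MCF-7 seeded at 1 × 10⁵ cells/mL on chamber slides, treated 16 h with vehicle (1% ethanol v/v), CA-4 (0.1 µM) or compounds (0.5 µM). Paraformaldehyde fixation (4%, 20 min), Triton X-100 permeabilisation, BSA block, anti-α-tubulin-FITC (DM1A) plus Alexa Fluor 488, DAPI mounting; confocal imaging with identical settings per experiment; three independent occasions.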

Tubulin (Homo sapiens) [22] = target: T1, Tubulin (Homo sapiens); experiment: Induction of microtubule disruption in human MCF7 cells assessed as shrunken spindle shaped microtubule formation at 0.5 uM incubated for 16 hrs by immunofluorescence based confocal microscopic analysis; format: cell-based; how it was run: as §5
Tubulin (Homo sapiens) [23] = target: T1, Tubulin (Homo sapiens); experiment: Induction of microtubule disruption in human MCF7 cells assessed as depolymerization of microtubules at 0.5 uM incubated for 16 hrs by immunofluorescence based confocal microscopic analysis; format: cell-based; how it was run: as §5
Tubulin (Homo sapiens) [24] = target: T1, Tubulin (Homo sapiens); experiment: Induction of microtubule disruption in human HT-29 cells assessed as complete loss of microtubule structure at 0.5 uM incubated for 16 hrs by immunofluorescence based confocal microscopic analysis; format: cell-based
How it was run: (§6)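 Fixed in 4% paraformaldehyde, permeabilised in 0.5% Triton X-100, blocked in 5% BSA, stained with anti-α-tubulin-FITC (DM1A, 1:100, 2 h) and Alexa Fluor 488, DAPI counterstain; confocal imaging, three occasions.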

Tubulin (Homo sapiens) [25] = target: T1, Tubulin (Homo sapiens); experiment: Induction of microtubule disruption in human HT-29 cells assessed as appearance of multiple micronucleus at 0.5 uM incubated for 16 hrs by immunofluorescence based confocal microscopic analysis; format: cell-based; how it was run: as §6
[26] = target: T2, Tubulin beta (Homo sapiens) (UniProt P68371+Q9H4B7+Q13509+P04350+Q3ZCM7+P07437+Q13885+Q9BVA1+Q9BUF5+A6NNZ2); experiment: Binding affinity to colchicine binding site of beta-tubulin in human MCF7 cells assessed as inhibition of beta-tubulin-EBI adduct formation at 10 uM pretreated for 2 hrs followed by EBI addition and measured after 1.5 hrs by Western blot analysis; format: cell-based; details: time 3.5 hrs
How it was run: (§7)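 Cells seeded at 5 × 10⁴/well, grown overnight, treated with vehicle (0.1% ethanol v/v) or compound (10 µM) for 2 h, then EBI (100 µM) added for 1.5 h. Cells washed with ice-cold PBS, lysed in Laemmli buffer, run on SDS-PAGE, blotted and probed for β-tubulin to detect the faster-migrating β-tubulin–EBI adduct; GAPDH reprobe for loading; three independent experiments.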

[27] = target: T2, Tubulin beta (Homo sapiens); experiment: Binding affinity to colchicine binding site of beta-tubulin in human HT-29 cells assessed as inhibition of beta-tubulin-EBI adduct formation at 10 uM pretreated for 2 hrs followed by EBI addition and measured after 1.5 hrs by Western blot analysis; format: cell-based; details: time 3.5 hrs; how it was run: as §7

SMILES	half-life at 30 ug/ml [2]	half-life at 30 ug/ml [3]	half-life at 30 ug/ml [4]	IC50 (MCF7 [5])	IC50 (HL-60 [6])	IC50 (HT-29 [7])	inhibition [8]	GI50 (MCF7 [9])	GI50 (HT-29 [10])	GI50 (HL-60 [11])	CC50 [12]	Activity (MCF7 [13])	Activity (MCF7 [14])	Activity (HT-29 [18])	Activity (HT-29 [19])	Activity (HT-29 [20])	fold change (FC) (Tubulin (Bos taurus))	Activity (Tubulin (Homo sapiens) [21])	Activity (Tubulin (Homo sapiens) [22])	Activity (Tubulin (Homo sapiens) [23])	also measured
COc1cc(N2C(=O)C(O)C2c2ccc(SC)cc2)cc(OC)c1OC (racemic)	> 24 h	16 h	16 h	5 nM	15 nM	15 nM	Active	< 10 nM	< 10 nM	< 10 nM	> 100000 nM	70%	12%	Active	Active	Active	3.5	Active	Active	Active	Activity (HT-29 [1]): 15%; Activity (HT-29 [15]): 68%; Activity (HT-29 [16]): Active; Activity (HT-29 [17]): Active; Activity (Tubulin (Homo sapiens) [24]): Active; Activity (Tubulin (Homo sapiens) [25]): Active; inhibition [26]: Active; inhibition [27]: Active
COc1cc(N2C(=O)C(c3ccccc3)C2c2ccc(SC)cc2)cc(OC)c1OC (racemic)	15 h	10 h	8 h	65 nM	59 nM	56 nM	Active	35 nM	32 nM	23 nM	> 100000 nM	65%	11%	Active	Active	Active	3.4	Active	Active	Active	–
